Measured values reported in ChEMBL document CHEMBL1765020, “Synthesis and structure-affinity relationships of novel dibenzylideneacetone derivatives as probes for β-amyloid plaques” (J Med Chem, 2011).
Activity calls are given as the source filed them. The calls are words filed in the database; no cut-off is given here.

Tests used:
[1] = Displacement of [125I]IMPY from amyloid beta (1 to 42) aggregate after 2 hrs by gamma counting
Procedure, shortened: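 Competition binding in 1 mL PBS (0.2 M, pH 7.4). Aggregated Aβ1-42 fibrils (60 nM final) with [125I]IMPY and inhibitor at 10^-5 to 10^-10 M, added in ethanol. Nonspecific binding was defined with 1 μM IMPY. Incubated 2 h at 37 °C with shaking, then vacuum-filtered through glass fibre filters and the bound fraction gamma-counted. IC50 was converted to Ki by Cheng-Prusoff; triplicate, mean ± SD.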

[2] = target: Amyloid-beta precursor protein (Homo sapiens) (UniProt P05067); assay: Binding affinity to amyloid beta (1 to 42) aggregate in cortex of Alzheimer disease patient brain by autoradiography; conditions: tested as the 125I-labelled form
Amyloid-beta precursor protein (Homo sapiens), sequence (P05067 whole entry): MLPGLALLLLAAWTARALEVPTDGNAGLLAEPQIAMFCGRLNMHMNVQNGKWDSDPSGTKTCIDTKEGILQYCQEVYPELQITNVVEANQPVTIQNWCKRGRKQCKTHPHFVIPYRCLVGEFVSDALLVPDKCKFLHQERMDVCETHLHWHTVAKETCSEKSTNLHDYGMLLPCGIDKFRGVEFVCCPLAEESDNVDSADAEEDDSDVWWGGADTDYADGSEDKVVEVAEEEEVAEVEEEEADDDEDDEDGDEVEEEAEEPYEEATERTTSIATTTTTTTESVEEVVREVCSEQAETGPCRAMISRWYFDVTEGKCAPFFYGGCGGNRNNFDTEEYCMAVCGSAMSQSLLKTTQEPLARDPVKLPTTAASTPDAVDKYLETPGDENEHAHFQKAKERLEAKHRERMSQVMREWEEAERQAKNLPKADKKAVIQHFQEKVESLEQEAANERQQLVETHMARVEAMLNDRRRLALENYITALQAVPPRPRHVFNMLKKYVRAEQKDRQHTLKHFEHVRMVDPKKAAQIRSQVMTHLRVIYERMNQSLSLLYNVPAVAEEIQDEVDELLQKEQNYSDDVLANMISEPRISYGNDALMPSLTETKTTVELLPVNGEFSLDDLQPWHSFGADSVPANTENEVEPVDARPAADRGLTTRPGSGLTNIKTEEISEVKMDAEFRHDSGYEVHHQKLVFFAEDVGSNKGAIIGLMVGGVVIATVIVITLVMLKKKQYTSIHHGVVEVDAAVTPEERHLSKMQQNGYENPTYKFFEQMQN
Procedure, shortened: (§1)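 Human postmortem temporal-lobe paraffin sections were used: AD patient and normal control (person). They were deparaffinized (xylene, graded ethanol), held 30 min in PBS 0.2 M pH 7.4, incubated 1 h at room temperature with radiotracer (5 μCi/100 μL), washed 3 min in 40% ethanol, rinsed, dried and exposed to an imaging plate overnight.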

[3] = target: Amyloid-beta precursor protein (Homo sapiens) (UniProt P05067); assay: Binding affinity to amyloid beta (1 to 42) aggregate in white matter of Alzheimer disease patient brain by autoradiography; format: tissue-based; conditions: tested as the 125I-labelled form; procedure, shortened: as §1
[4] = target: Amyloid-beta precursor protein (Homo sapiens) (UniProt P05067); assay: Binding affinity to amyloid beta (1 to 42) aggregate in cortex of Alzheimer disease patient brain by immunohistochemical staining using amyloid beta antibody BC05; conditions: tested as the 125I-labelled form
Procedure, shortened: (§2)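 Plaque presence and location in the AD patient temporal-lobe sections were confirmed by immunohistochemistry with monoclonal anti-Aβ1-42 antibody BC05.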

[5] = target: Amyloid-beta precursor protein (Homo sapiens) (UniProt P05067); assay: Binding affinity to amyloid beta (1 to 42) aggregate in white matter of Alzheimer disease patient brain by immunohistochemical staining using amyloid beta antibody BC05; format: tissue-based; conditions: tested as the 125I-labelled form; procedure, shortened: as §2
Spleen [6] = assay: Biodistribution in ddY mouse spleen at 10 uCi/100 uL, iv after 2 mins by gamma counting; format: ADME, organism-based; conditions: in vivo
Stomach [7] = assay: Biodistribution in ddY mouse stomach at 10 uCi/100 uL, iv after 2 mins by gamma counting; format: ADME, organism-based; conditions: in vivo
Intestine [8] = assay: Biodistribution in ddY mouse intestine at 10 uCi/100 uL, iv after 2 mins by gamma counting; format: ADME, organism-based; conditions: in vivo
Procedure, shortened: (§3)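 Normal female ddY mice (5 weeks, about 20 g; n = 4 per group) received radiotracer iv. Organs were removed and weighed at 2–120 min and counted in a γ-counter. Percent dose per gram of wet tissue was calculated against diluted aliquots of the injected material and reported as mean ± SD.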

Lung [9] = assay: Biodistribution in ddY mouse lung at 10 uCi/100 uL, iv after 2 mins by gamma counting; format: ADME, organism-based; conditions: in vivo
Heart [10] = assay: Biodistribution in ddY mouse heart at 10 uCi/100 uL, iv after 2 mins by gamma counting; format: ADME, organism-based; conditions: in vivo; procedure, shortened: as §3
Brain [11] = assay: Biodistribution in ddY mouse brain at 10 uCi/100 uL, iv after 15 mins by gamma counting; format: ADME, organism-based; conditions: in vivo, 0.25 h; procedure, shortened: as §3
Blood [12] = assay: Biodistribution in ddY mouse blood at 10 uCi/100 uL, iv after 15 mins by gamma counting; format: ADME, organism-based; conditions: in vivo, 0.25 h; procedure, shortened: as §3
Bone [13] = assay: Biodistribution in ddY mouse bone at 10 uCi/100 uL, iv after 15 mins by gamma counting; format: ADME, organism-based, Bone element; conditions: in vivo, 0.25 h; procedure, shortened: as §3
Liver [14] = assay: Biodistribution in ddY mouse liver at 10 uCi/100 uL, iv after 15 mins by gamma counting; format: ADME, organism-based; conditions: in vivo, 0.25 h
Kidney [15] = assay: Biodistribution in ddY mouse kidney at 10 uCi/100 uL, iv after 15 mins by gamma counting; format: ADME, organism-based; conditions: in vivo, 0.25 h
Spleen [16] = assay: Biodistribution in ddY mouse spleen at 10 uCi/100 uL, iv after 15 mins by gamma counting; format: ADME, organism-based; conditions: in vivo, 0.25 h
Stomach [17] = assay: Biodistribution in ddY mouse stomach at 10 uCi/100 uL, iv after 15 mins by gamma counting; format: ADME, organism-based; conditions: in vivo, 0.25 h
Intestine [18] = assay: Biodistribution in ddY mouse intestine at 10 uCi/100 uL, iv after 15 mins by gamma counting; format: ADME, organism-based; conditions: in vivo, 0.25 h; procedure, shortened: as §3
Lung [19] = assay: Biodistribution in ddY mouse lung at 10 uCi/100 uL, iv after 15 mins by gamma counting; format: ADME, organism-based; conditions: in vivo, 0.25 h
Heart [20] = assay: Biodistribution in ddY mouse heart at 10 uCi/100 uL, iv after 15 mins by gamma counting; format: ADME, organism-based; conditions: in vivo, 0.25 h; procedure, shortened: as §3
Brain [21] = assay: Biodistribution in ddY mouse brain at 10 uCi/100 uL, iv after 30 mins by gamma counting; format: ADME, organism-based; conditions: in vivo, 0.5 h; procedure, shortened: as §3
Blood [22] = assay: Biodistribution in ddY mouse blood at 10 uCi/100 uL, iv after 30 mins by gamma counting; format: ADME, organism-based; conditions: in vivo, 0.5 h; procedure, shortened: as §3
Bone [23] = assay: Biodistribution in ddY mouse bone at 10 uCi/100 uL, iv after 30 mins by gamma counting; format: ADME, organism-based, Bone element; conditions: in vivo, 0.5 h; procedure, shortened: as §3
Liver [24] = assay: Biodistribution in ddY mouse liver at 10 uCi/100 uL, iv after 30 mins by gamma counting; format: ADME, organism-based; conditions: in vivo, 0.5 h
Kidney [25] = assay: Biodistribution in ddY mouse kidney at 10 uCi/100 uL, iv after 30 mins by gamma counting; format: ADME, organism-based; conditions: in vivo, 0.5 h
Spleen [26] = assay: Biodistribution in ddY mouse spleen at 10 uCi/100 uL, iv after 30 mins by gamma counting; format: ADME, organism-based; conditions: in vivo, 0.5 h
Stomach [27] = assay: Biodistribution in ddY mouse stomach at 10 uCi/100 uL, iv after 30 mins by gamma counting; format: ADME, organism-based; conditions: in vivo, 0.5 h
Intestine [28] = assay: Biodistribution in ddY mouse intestine at 10 uCi/100 uL, iv after 30 mins by gamma counting; format: ADME, organism-based; conditions: in vivo, 0.5 h; procedure, shortened: as §3
Lung [29] = assay: Biodistribution in ddY mouse lung at 10 uCi/100 uL, iv after 30 mins by gamma counting; format: ADME, organism-based; conditions: in vivo, 0.5 h
Heart [30] = assay: Biodistribution in ddY mouse heart at 10 uCi/100 uL, iv after 30 mins by gamma counting; format: ADME, organism-based; conditions: in vivo, 0.5 h; procedure, shortened: as §3
Brain [31] = assay: Biodistribution in ddY mouse brain at 10 uCi/100 uL, iv after 60 mins by gamma counting; format: ADME, organism-based; conditions: in vivo, 1 h; procedure, shortened: as §3
Blood [32] = assay: Biodistribution in ddY mouse blood at 10 uCi/100 uL, iv after 60 mins by gamma counting; format: ADME, organism-based; conditions: in vivo, 1 h; procedure, shortened: as §3
Bone [33] = assay: Biodistribution in ddY mouse bone at 10 uCi/100 uL, iv after 60 mins by gamma counting; format: ADME, organism-based, Bone element; conditions: in vivo, 1 h; procedure, shortened: as §3
Liver [34] = assay: Biodistribution in ddY mouse liver at 10 uCi/100 uL, iv after 60 mins by gamma counting; format: ADME, organism-based; conditions: in vivo, 1 h
Kidney [35] = assay: Biodistribution in ddY mouse kidney at 10 uCi/100 uL, iv after 60 mins by gamma counting; format: ADME, organism-based; conditions: in vivo, 1 h
Spleen [36] = assay: Biodistribution in ddY mouse spleen at 10 uCi/100 uL, iv after 60 mins by gamma counting; format: ADME, organism-based; conditions: in vivo, 1 h
Stomach [37] = assay: Biodistribution in ddY mouse stomach at 10 uCi/100 uL, iv after 60 mins by gamma counting; format: ADME, organism-based; conditions: in vivo, 1 h
Intestine [38] = assay: Biodistribution in ddY mouse intestine at 10 uCi/100 uL, iv after 60 mins by gamma counting; format: ADME, organism-based; conditions: in vivo, 1 h; procedure, shortened: as §3
Lung [39] = assay: Biodistribution in ddY mouse lung at 10 uCi/100 uL, iv after 60 mins by gamma counting; format: ADME, organism-based; conditions: in vivo, 1 h
Heart [40] = assay: Biodistribution in ddY mouse heart at 10 uCi/100 uL, iv after 60 mins by gamma counting; format: ADME, organism-based; conditions: in vivo, 1 h; procedure, shortened: as §3
Brain [41] = assay: Ratio of drug uptake in ddY mouse brain at 10 uCi/100 uL, iv after 2 mins to drug uptake in ddY mouse brain at 10 uCi/100 uL, iv after 60 mins; format: ADME, organism-based; conditions: in vivo
Procedure, shortened: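 Normal female ddY mice (5 weeks, about 20 g) received the radiotracer iv, with groups of 4 per time point. At 2 and 60 min, brain and other organs were excised and weighed and counted in a γ-counter. %ID/g wet tissue was taken against diluted injectate aliquots. The ratio is brain %ID/g at 2 min divided by brain %ID/g at 60 min.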

[42] = Partition coefficient, log D of the compound; format: physicochemical; conditions: octanol/water
Procedure, shortened: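 Radiotracer partitioned between n-octanol and PBS: vortexed 3 min at room temperature, centrifuged 5 min at 3000 rpm. Weighed samples of the octanol (100 μL) and buffer (500 μL) layers were counted. log D is the log of the ratio of counts per gram, octanol versus PBS.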

Brain [43] = assay: Biodistribution in ddY mouse brain at 10 uCi/100 uL, iv after 2 mins by gamma counting; format: ADME, organism-based; conditions: in vivo; procedure, shortened: as §3
Blood [44] = assay: Biodistribution in ddY mouse blood at 10 uCi/100 uL, iv after 2 mins by gamma counting; format: ADME, organism-based; conditions: in vivo; procedure, shortened: as §3
Bone [45] = assay: Biodistribution in ddY mouse bone at 10 uCi/100 uL, iv after 2 mins by gamma counting; format: ADME, organism-based, Bone element; conditions: in vivo; procedure, shortened: as §3
Liver [46] = assay: Biodistribution in ddY mouse liver at 10 uCi/100 uL, iv after 2 mins by gamma counting; format: ADME, organism-based; conditions: in vivo
Kidney [47] = assay: Biodistribution in ddY mouse kidney at 10 uCi/100 uL, iv after 2 mins by gamma counting; format: ADME, organism-based; conditions: in vivo

CNc1ccc(/C=C/C(=O)/C=C/c2ccc(I)cc2)cc1
Ki [1]: 2.8 nM
Activity [2]: Active
Activity [3]: Active
Activity [4]: Active
Activity [5]: Active

CN(C)c1ccc(/C=C/C(=O)/C=C/c2ccc(OCCOCCOCC[18F])cc2)cc1
Drug uptake (Spleen [6]): 4.26 % ID/g
Drug uptake (Stomach [7]): 6.28 % ID/organ
Drug uptake (Intestine [8]): 4.12 % ID/g
Drug uptake (Lung [9]): 12.3 % ID/g
Drug uptake (Heart [10]): 7.6 % ID/g
Drug uptake (Brain [11]): 1.51 % ID/g
Drug uptake (Blood [12]): 3.89 % ID/g
Drug uptake (Bone [13]): 2.42 % ID/g
Drug uptake (Liver [14]): 24.41 % ID/g
Drug uptake (Kidney [15]): 12.77 % ID/g
Drug uptake (Spleen [16]): 6.19 % ID/g
Drug uptake (Stomach [17]): 7.39 % ID/organ
Drug uptake (Intestine [18]): 10.53 % ID/g
Drug uptake (Lung [19]): 6.34 % ID/g
Drug uptake (Heart [20]): 3.33 % ID/g
Drug uptake (Brain [21]): 1.04 % ID/g
Drug uptake (Blood [22]): 2.46 % ID/g
Drug uptake (Bone [23]): 2.08 % ID/g
Drug uptake (Liver [24]): 14.07 % ID/g
Drug uptake (Kidney [25]): 7.13 % ID/g
Drug uptake (Spleen [26]): 4.46 % ID/g
Drug uptake (Stomach [27]): 6 % ID/organ
Drug uptake (Intestine [28]): 17.5 % ID/g
Drug uptake (Lung [29]): 3.38 % ID/g
Drug uptake (Heart [30]): 1.9 % ID/g
Drug uptake (Brain [31]): 0.9 % ID/g
Drug uptake (Blood [32]): 1.6 % ID/g
Drug uptake (Bone [33]): 2.33 % ID/g
Drug uptake (Liver [34]): 6.88 % ID/g
Drug uptake (Kidney [35]): 3.67 % ID/g
Drug uptake (Spleen [36]): 1.93 % ID/g
Drug uptake (Stomach [37]): 3.98 % ID/organ
Drug uptake (Intestine [38]): 21.57 % ID/g
Drug uptake (Lung [39]): 1.86 % ID/g
Drug uptake (Heart [40]): 1.47 % ID/g
Ratio (Brain [41]): 4.59
logD [42]: 2.97
Drug uptake (Brain [43]): 4.13 % ID/g
Drug uptake (Blood [44]): 5.38 % ID/g
Drug uptake (Bone [45]): 2.88 % ID/g
Drug uptake (Liver [46]): 22.32 % ID/g
Drug uptake (Kidney [47]): 12.95 % ID/g

CN(C)c1ccc(/C=C/C(=O)/C=C/c2ccc(I)cc2)cc1
Ki [1]: 0.9 nM
Activity [2]: Active
Activity [3]: Active
Activity [4]: Active
Activity [5]: Active
